Measured values as given in ChEMBL document CHEMBL1123628, “Streptonigrin and lavendamycin partial structures. Probes for the minimum, potent pharmacophore of streptonigrin, lavendamycin, and synthetic quinoline-5,8-diones” (J Med Chem, 1987).
Values after ≈ are worked out from the molar mass of the structure shown.

Assays:
B16 [1] = assay: Cytotoxic activity against mouse melanoma cell culture(B-16); type: functional, cell-based
Method in brief: (§1)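 10^4 B16 or L-1210 (ATCC 219) cells were seeded per well in DMEM with 5% bovine serum and grown 48 h at 37 °C under 5% CO2. Agents from 10 mg/mL stocks in 95% ethanol or DMSO were added as 2× medium, then 48 h more. L-1210 cells were dispersed by pipetting; B16 were detached with 0.01% trypsin/0.1% EDTA for 5 min at 37 °C. Cells were counted by hemocytometer or Coulter counter, and the dose halving the count versus untreated controls was read from the count–concentration plot.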

CCRF-CEM [2] = assay: Cytotoxic activity against human lymphoblastic leukemia cell culture (CCRF-CEM); type: functional, cell-based
Candida albicans = assay: Antimicrobial activity was determined against Candida albicans ATCC 10231; type: functional
Method in brief: (§2)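 MICs (µg/mL) were determined by agar dilution/streak against S. aureus ATCC 13709, E. coli ATCC 9637, S. gallinarum ATCC 9184, K. pneumoniae ATCC 10031, M. smegmatis ATCC 607, P. aeruginosa ATCC 27853 and C. albicans ATCC 10231.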

Escherichia coli = assay: Antimicrobial activity was determined against Escherichia coli ATCC 9637; type: functional; method in brief: as §2
[3] = tested on: Epidermoid carcinoma cell line; assay: Cytotoxic activity against human epidermoid carcinoma of the nasopharynx (9KB); type: functional, cell-based
Method in brief: (§3)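 P388 (9PS, NCI-supplied line) and 9KB IC50s (µg/mL) followed NCI cell culture protocols. Samples were run in duplicate, and growth was compared with untreated controls. IC50 was extrapolated from a least-squares fit of the dose–response curve.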

L1210 [4] = assay: Cytotoxic activity against mouse lymphoblastic leukemia cell culture (L-1210); type: functional, cell-based; method in brief: as §1
[5] = tested on: Mycolicibacterium smegmatis; assay: Antimicrobial activity was determined against Mycobacterium smegmatis ATCC 607; type: functional; method in brief: as §2
P388 [6] = assay: Cytotoxic activity against P388 mouse leukemia cell culture (9PS(P388)); type: functional, cell-based; method in brief: as §3
Pseudomonas aeruginosa = assay: Antimicrobial activity was determined against Pseudomonas aeruginosa ATCC 27853 cells; type: functional; method in brief: as §2
[7] = tested on: Salmonella enterica subsp. enterica serovar Gallinarum; assay: Antimicrobial activity was determined against Salmonella gallinarum ATCC 9184; type: functional; method in brief: as §2
Staphylococcus aureus = assay: Antimicrobial activity was determined against Staphylococcus aureus ATCC 13709; type: functional; method in brief: as §2
Klebsiella pneumoniae = assay: Antimicrobial activity was determined against Klebsiella pneumoniae ATCC 10031; type: functional; method in brief: as §2
B16 [8] = assay: Cytotoxicity against mouse melanoma cell culture(B-16); type: functional, cell-based; method in brief: as §1
CCRF-CEM [9] = assay: Cytotoxicity against human lymphoblastic leukemia cell culture (CCRF-CEM); type: functional, cell-based
[10] = tested on: Epidermoid carcinoma cell line; assay: Cytotoxicity against human epidermoid carcinoma of the nasopharynx (9KB); type: functional, cell-based; method in brief: as §3
L1210 [11] = assay: Cytotoxicity against mouse lymphoblastic leukemia cell culture (L-1210); type: functional, cell-based; method in brief: as §1
P388 [12] = assay: Cytotoxicity against P388 mouse leukemia cell culture (9PS(P388)); type: functional, cell-based; method in brief: as §3

Row | MIC (Candida albicans) [µg/mL] | MIC (Escherichia coli) [µg/mL] | MIC [5] [µg/mL] | MIC (Pseudomonas aeruginosa) [µg/mL] | MIC [7] [µg/mL] | MIC (Staphylococcus aureus) [µg/mL] | MIC (Klebsiella pneumoniae) [µg/mL] | Structure (SMILES) | IC50 (B16 [1]) [µg/mL] | IC50 (CCRF-CEM [2]) [µg/mL] | IC50 [3] [µg/mL] | IC50 (L1210 [4]) [µg/mL] | IC50 (P388 [6]) [µg/mL] | IC50 (B16 [8]) [µg/mL] | IC50 (CCRF-CEM [9]) [µg/mL] | IC50 [10] [µg/mL] | IC50 (L1210 [11]) [µg/mL] | IC50 (P388 [12]) [µg/mL]
1 | 3.12 (≈ 11.1 µM) | > 100 | 1.56 (≈ 5.55 µM) | > 100 | > 100 | 1.56 (≈ 5.55 µM) | 25 (≈ 88.9 µM) | COC1=C(N)C(=O)c2nc(-c3ccccn3)ccc2C1=O | 0.45 (≈ 1.6 µM) | 0.5 (≈ 1.78 µM) | 0.33 (≈ 1.17 µM) | 0.3 (≈ 1.07 µM) | 0.034 (≈ 0.121 µM) |  |  |  |  | 
2 | > 50 | > 50 | > 50 | > 50 | > 50 | > 50 | > 50 | COC(=O)c1ccc(N)c(-c2ccc3c(n2)C(=O)C(=N)C=C3O)c1 | 0.4 (≈ 1.24 µM) | 0.4 (≈ 1.24 µM) | 2.7 (≈ 8.35 µM) | 0.6 (≈ 1.86 µM) | 0.2 (≈ 0.619 µM) |  |  |  |  | 
3 | > 50 | > 50 | > 50 | > 50 | > 50 | > 50 | > 50 | COC(=O)c1[nH]c(C(=O)OC)c(C)c2c3ccccc3nc1-2 | > 25 | 16.8 (≈ 56.3 µM) |  | > 25 |  |  |  |  |  | 
4 | > 50 | > 50 | > 50 | > 50 | > 50 | > 50 | > 50 | COC(=O)c1nc(C(C)=O)c2[nH]c3ccccc3c2c1C | > 25 |  |  | > 25 |  |  |  |  |  | 
5 | 50 (≈ 287 µM) | 50 (≈ 287 µM) | 12.5 (≈ 71.8 µM) | > 100 | 50 (≈ 287 µM) | 12.5 (≈ 71.8 µM) | 50 (≈ 287 µM) | NC1=CC(=O)c2cccnc2C1=O | 0.4 (≈ 2.3 µM) | 0.3 (≈ 1.72 µM) | 0.74 (≈ 4.25 µM) |  | 0.19 (≈ 1.09 µM) |  |  |  |  | 
6 | 50 (≈ 245 µM) | > 50 | 50 (≈ 245 µM) | > 100 | > 50 | 6.25 (≈ 30.6 µM) | 50 (≈ 245 µM) | COC1=C(N)C(=O)c2ncccc2C1=O | 1.2 (≈ 5.88 µM) | 0.2 (≈ 0.98 µM) | 1.9 (≈ 9.31 µM) | 1 (≈ 4.9 µM) | 0.22 (≈ 1.08 µM) |  |  |  |  | 
7 | > 50 | > 50 | 6.25 (≈ 20.2 µM) | > 50 | > 50 | 6.25 (≈ 20.2 µM) | 50 (≈ 162 µM) | COC(=O)c1cccc(-c2ccc3c(n2)C(=O)C(=N)C=C3O)n1 | 0.9 (≈ 2.91 µM) | 0.1 (≈ 0.323 µM) | 0.17 (≈ 0.55 µM) | 0.4 (≈ 1.29 µM) | 3.9 (≈ 12.6 µM) |  |  |  |  | 
8 | 12.5 (≈ 24.7 µM) | 6.25 (≈ 12.3 µM) | 1.56 (≈ 3.08 µM) | 6.25 (≈ 12.3 µM) | 1.56 (≈ 3.08 µM) | < 0.1 | 0.1 (≈ 0.197 µM) | COC1=C(N)C(=O)c2nc(-c3nc(C(=O)O)c(C)c(-c4ccc(OC)c(OC)c4O)c3N)ccc2C1=O [STREPTONIGRIN] |  |  |  |  |  | 0.48 (≈ 0.948 µM) | 0.00017 (≈ 0.000336 µM) | 0.0025 (≈ 0.00494 µM) | 0.61 (≈ 1.2 µM) | 0.045 (≈ 0.0889 µM)
9 | > 50 | > 50 | > 50 | > 50 | > 50 | > 50 | > 50 | NC1=CC(=O)c2ccc(-c3cc(C(=O)O)ccc3N)nc2C1=O | > 20 | 14.6 (≈ 47.2 µM) | > 10 | > 20 | 5 (≈ 16.2 µM) |  |  |  |  | 
10 | > 50 | > 50 | > 50 | > 50 | > 50 | > 50 | > 50 | NC1=CC(=O)c2ccc(-c3cccc(C(=O)O)n3)nc2C1=O |  |  |  |  |  | > 20 | 2.1 (≈ 7.11 µM) | > 10 | > 20 | > 10
11 | 50 (≈ 199 µM) | > 100 | 0.78 (≈ 3.1 µM) | > 100 | 100 (≈ 398 µM) | 3.12 (≈ 12.4 µM) | 100 (≈ 398 µM) | NC1=CC(=O)c2ccc(-c3ccccn3)nc2C1=O | 0.26 (≈ 1.03 µM) | 0.09 (≈ 0.358 µM) | 0.1 (≈ 0.398 µM) | 0.42 (≈ 1.67 µM) | 0.0023 (≈ 0.00915 µM) |  |  |  |  | 
12 |  |  |  |  |  |  |  | COC(=O)c1[nH]c(-c2ccc3c(n2)C(=O)C(=N)C=C3O)c2nc3ccccc3c-2c1C |  |  |  |  |  | 3.1 (≈ 7.52 µM) |  |  | 2.2 (≈ 5.33 µM) | 
13 | > 50 | > 50 | > 50 | > 50 | > 50 | > 50 | > 50 | COC(=O)c1nc(C(=O)OC)c(N)c(-c2ccc(OC)c(OC)c2O)c1C | > 20 |  | > 10 | > 20 | > 10 |  |  |  |  | 

Row | Structure (SMILES) | MIC (Candida albicans) [µg/mL] | MIC (Escherichia coli) [µg/mL] | MIC [5] [µg/mL] | MIC (Pseudomonas aeruginosa) [µg/mL] | MIC [7] [µg/mL] | MIC (Staphylococcus aureus) [µg/mL] | MIC (Klebsiella pneumoniae) [µg/mL] | IC50 (B16 [1]) [µg/mL] | IC50 (CCRF-CEM [2]) [µg/mL] | IC50 [3] [µg/mL] | IC50 (L1210 [4]) [µg/mL] | IC50 (P388 [6]) [µg/mL] | IC50 (B16 [8]) [µg/mL] | IC50 (CCRF-CEM [9]) [µg/mL] | IC50 [10] [µg/mL] | IC50 (L1210 [11]) [µg/mL] | IC50 (P388 [12]) [µg/mL]
14 | COC(=O)c1nc(-c2ccc3c(n2)C(=O)C(=N)C(OC)=C3O)c(N)c(-c2ccc(OC)c(OC)c2O)c1C | > 100 | > 100 | > 100 | > 100 | > 100 | > 100 | > 100 |  |  |  |  |  | 1.5 (≈ 2.88 µM) | 0.017 (≈ 0.0327 µM) | 0.53 (≈ 1.02 µM) | 3.1 (≈ 5.96 µM) | 0.26 (≈ 0.5 µM)
